Experimental data as given in article PMC2728397 (The Journal of Cell Biology, 2009).

B1: WT Bim: wild-type Bim protein in thymocyte lysates (protein)
chain: MAKQPSDVSSECDREGGQLQPAERPPQLRPGAPTSLQTEPQGNPDGEGDRCPHGSPQGPLAPPASPGPFATRSPLFIFVRRSSLLSRSSSGYFSFDTDRSPAPMSCDKSTQTPSPPCQAFNHYLSAMASIRQSQEEPEDLRPEIRIAQELRRIGDEFNETYTRRVFANDYREAEDHPQMVILQLLRFIFRLVWRRH

Assays:
[1] = test system: thymocytes (Bim level); experiment: Bim expression in thymocytes; format: cell-based, mouse; settings: mutant and WT thymocytes; Western blot
[2] = test system: Bcl-2; experiment: Coimmunoprecipitation from thymocyte lysates, Bcl-2; format: binding, mouse; settings: 1% Triton X-100 buffer, pH 7.4, anti-Bim 3C5
In short: (§1)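 Thymocytes came from WT and Bim BH3-replacement knockin mice. Cells were lysed in 20 mM Tris pH 7.4, 135 mM NaCl, 1.5 mM MgCl2, 1 mM EGTA, 10% glycerol, 1% Triton X-100 and protease inhibitors. Bim was immunoprecipitated with rat mAb 3C5 (N-terminal epitope, all isoforms and mutants). Partners were shown by SDS-PAGE/Western blot with ECL: hamster mAb 3F11 (Bcl-2), rabbit polyclonals (Bcl-xL, Mcl-1).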

[3] = test system: Bcl-xL; experiment: Coimmunoprecipitation from thymocyte lysates, Bcl-xL; format: binding, mouse; settings: 1% Triton X-100 buffer, pH 7.4, anti-Bim 3C5
In short: as §1

[4] = test system: Mcl-1; experiment: Coimmunoprecipitation from thymocyte lysates, Mcl-1; format: binding, mouse; settings: 1% Triton X-100 buffer, pH 7.4, anti-Bim 3C5
In short: as §1

Molecule | Bim expression [1] | coimmunoprecipitation with Bcl-2 [2] | coimmunoprecipitation with Bcl-xL [3] | coimmunoprecipitation with Mcl-1 [4]
C[C@H](CCC(=O)O)C[C@H](C)C[C@H](C)C(=O)/C=C(\O)[C@H](C)C[C@H](C)C/C=C/[C@@H](C)[C@@H](O)[C@@H](C)[C@@H](O)C[C@@H]1CC[C@@](C)([C@H]2CC[C@@](C)([C@@H](C)O)O2)O1 [ionomycin] | increased Bim expression comparably in both the mutant and WT thymocytes |  |  | 
B1 |  | bound all of these prosurvival proteins | bound all of these prosurvival proteins | bound all of these prosurvival proteins
